Converted amounts (≈) assume the structure as drawn.
Tested on: not listed separately
Assay: (§1) Cytotoxicity against mouse L929 cells assessed as reduction in cell viability after 5 days by WST1 assay
Type: cell-based
Conditions: mouse, L929 cells
Summary of the method: (§2)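 KB-3-1 or L929 cells, 1500 per well, in DMEM + 5% FBS. Exposed to serially diluted compound for 5 days. WST-1 added, plates incubated at 37 °C (20 min for KB-3-1), absorbance read at 450 nm (reference 600 nm). Viability given as % of controls.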

| Compound | IC90 at 120 h |
| --- | --- |
| CC1(C(=O)NC2CCCCC2)CSCC(=O)N1/N=C/c1ccc([N+](=O)[O-])o1 (stereo not drawn) | > 100 µM |
| CC1(C(=O)NC2CCCCC2)CN(S(=O)(=O)c2ccccc2[N+](=O)[O-])CC(=O)N1/N=C/c1ccc([N+](=O)[O-])o1 (stereo not drawn) | > 100 µM |

Tested on: L929
Assay: as §1
Type: cell-based
Conditions: Mus musculus, L929, 120 h
Summary of the method: as §2

| Compound | IC50 |
| --- | --- |
| CC1(C(=O)NC2CCCCC2)CSCC(=O)N1/N=C/c1ccc([N+](=O)[O-])o1 (stereo not drawn) | 50 µM |
| CC1(C(=O)NC2CCCCC2)CN(S(=O)(=O)c2ccccc2[N+](=O)[O-])CC(=O)N1/N=C/c1ccc([N+](=O)[O-])o1 (stereo not drawn) | 22.9 to 100 µM |

Tested on: not listed separately
Assay: (§3) Cytotoxicity against human KB-3-1 cells assessed as reduction in cell viability after 5 days by WST1 assay
Type: cell-based
Conditions: human, KB-3-1 cells
Summary of the method: as §2

| Compound | IC90 at 120 h |
| --- | --- |
| CC1(C(=O)NC2CCCCC2)CSCC(=O)N1/N=C/c1ccc([N+](=O)[O-])o1 (stereo not drawn) | 100 µM |
| CC1(C(=O)NC2CCCCC2)CN(S(=O)(=O)c2ccccc2[N+](=O)[O-])CC(=O)N1/N=C/c1ccc([N+](=O)[O-])o1 (stereo not drawn) | > 100 µM |

Tested on: KB 3-1
Assay: as §3
Type: cell-based
Conditions: Homo sapiens, KB 3-1, 120 h
Summary of the method: as §2

| Compound | IC50 |
| --- | --- |
| CC1(C(=O)NC2CCCCC2)CSCC(=O)N1/N=C/c1ccc([N+](=O)[O-])o1 (stereo not drawn) | 16 µM |
| CC1(C(=O)NC2CCCCC2)CN(S(=O)(=O)c2ccccc2[N+](=O)[O-])CC(=O)N1/N=C/c1ccc([N+](=O)[O-])o1 (stereo not drawn) | 26.7 to 27 µM |

Tested on: not listed separately
Assay: Cytotoxicity against human FS4-LTM cells assessed as reduction in cell viability after 24 hrs by WST1 assay
Type: cell-based
Conditions: Homo sapiens, FS4-LTM, 24 h
Summary of the method: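 FS4-LTM conditionally immortalized human fibroblasts, kept without doxycycline for primary-like behaviour, in DMEM + 5% FBS. Exposed to serially diluted compound for 24 h. WST-1 added, plates incubated at 37 °C, absorbance read at 450 nm (reference 600 nm). Viability given as % of controls set to 100%.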

| Compound | IC50 |
| --- | --- |
| CC1(C(=O)NC2CCCCC2)CSCC(=O)N1/N=C/c1ccc([N+](=O)[O-])o1 (stereo not drawn) | 8.7 to 100 µM |
| CC1(C(=O)NC2CCCCC2)CN(S(=O)(=O)c2ccccc2[N+](=O)[O-])CC(=O)N1/N=C/c1ccc([N+](=O)[O-])o1 (stereo not drawn) | 12 to 100 µM |

Same assay, conditions: human, FS4-LTM cells

| Compound | IC90 at 24 h |
| --- | --- |
| CC1(C(=O)NC2CCCCC2)CSCC(=O)N1/N=C/c1ccc([N+](=O)[O-])o1 (stereo not drawn) | ≥ 100 µM |
| CC1(C(=O)NC2CCCCC2)CN(S(=O)(=O)c2ccccc2[N+](=O)[O-])CC(=O)N1/N=C/c1ccc([N+](=O)[O-])o1 (stereo not drawn) | > 100 µM |

Tested on: Pseudomonas aeruginosa
Assay: Antibacterial activity against Pseudomonas aeruginosa PA7 DSM 24068 after 18 hrs
Type: functional
Conditions: PA7 DSM 24068, 18 h
Summary of the method: (§4)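 Broth microdilution MIC. Gram-negatives grown overnight at 37 °C in Müller-Hinton broth + 1% glucose, pH 7.2; Gram-positives in trypticase soy broth with yeast extract, pH 7.2. Inoculum 5×10^5 cfu/mL final. Serial dilutions from 100 µM down to 0.2 µM, DMSO ≤1%. 18 h at 37 °C, moist; OD600. MIC = lowest concentration completely suppressing growth.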

| Compound | EC50 | MIC |
| --- | --- | --- |
| CC1(C(=O)NCc2ccccc2)CSCC(=O)N1/N=C/c1ccc([N+](=O)[O-])o1 (stereo not drawn) | > 100 µM | > 100 µM |

Tested on: Enterococcus faecium
Assay: Antibacterial activity against Enterococcus faecium DSM 20477 after 18 hrs
Type: functional
Conditions: DSM 20477, 18 h
Summary of the method: as §4

| Compound | EC50 | MIC |
| --- | --- | --- |
| CC1(C(=O)NCc2ccccc2)CSCC(=O)N1/N=C/c1ccc([N+](=O)[O-])o1 (stereo not drawn) | > 100 µM | > 100 µM |
| CC1(C(=O)NC2CCCCC2)CSCC(=O)N1/N=C/c1ccc([N+](=O)[O-])o1 (stereo not drawn) | – | > 100 µM |
| CC1(C(=O)NC2CCCCC2)CN(S(=O)(=O)c2ccccc2[N+](=O)[O-])CC(=O)N1/N=C/c1ccc([N+](=O)[O-])o1 (stereo not drawn) | – | > 100 µM |

Tested on: Escherichia coli
Assay: Antibacterial activity against Escherichia coli DSM 1116 after 18 hrs
Type: functional
Conditions: DSM 1116, 18 h
Summary of the method: as §4

| Compound | EC50 | MIC |
| --- | --- | --- |
| CC1(C(=O)NCc2ccccc2)CSCC(=O)N1/N=C/c1ccc([N+](=O)[O-])o1 (stereo not drawn) | > 100 µM | > 100 µM |

Tested on: Mycobacterium tuberculosis
Assay: Antimycobacterial activity against Mycobacterium tuberculosis H37Rv after 7 days by REMA
Type: functional
Conditions: 168 h
Summary of the method: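 REMA. 3-week H37Rv culture (2nd generation on Löwenstein–Jensen) vortexed with glass beads, set to 1.0 McFarland in 7H9, diluted 20-fold in 7H9 + OADC. 2-fold dilutions, final 1.6–400 µg/mL, 200 µL wells. 7 days at 35 °C, then resazurin 18 h. Fluorescence ex 520/em 590. MIC where signal plateaued or matched the 1% population control (t test).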

| Compound | MIC |
| --- | --- |
| CC1(C(=O)NCc2ccccc2)CSCC(=O)N1/N=C/c1ccc([N+](=O)[O-])o1 (stereo not drawn) | > 100 µM |
| CC1(C(=O)NC2CCCCC2)CSCC(=O)N1/N=C/c1ccc([N+](=O)[O-])o1 (stereo not drawn) | 32 µM (≈ 12.6 µg/mL) |
| CC1(C(=O)NC2CCCCC2)CN(S(=O)(=O)c2ccccc2[N+](=O)[O-])CC(=O)N1/N=C/c1ccc([N+](=O)[O-])o1 (stereo not drawn) | 22 µM (≈ 12.4 µg/mL) |

Tested on: Staphylococcus aureus
Assay: Antibacterial activity against methicillin-resistant Staphylococcus aureus DSM 11822 after 18 hrs
Type: functional
Conditions: DSM 11822, 18 h
Summary of the method: as §4

| Compound | MIC |
| --- | --- |
| CC1(C(=O)NCc2ccccc2)CSCC(=O)N1/N=C/c1ccc([N+](=O)[O-])o1 (stereo not drawn) | > 100 µM |
| CC1(C(=O)NC2CCCCC2)CSCC(=O)N1/N=C/c1ccc([N+](=O)[O-])o1 (stereo not drawn) | 100 µM (≈ 39.4 µg/mL) |
| CC1(C(=O)NC2CCCCC2)CN(S(=O)(=O)c2ccccc2[N+](=O)[O-])CC(=O)N1/N=C/c1ccc([N+](=O)[O-])o1 (stereo not drawn) | 100 µM (≈ 56.3 µg/mL) |

Tested on: Escherichia coli
Assay: Growth inhibition of Escherichia coli DSM 1116 at 100 uM after 18 hrs relative to control
Type: functional
Conditions: DSM 1116, 18 h, read-out: GI
Summary of the method: (§5)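 Gram-negative culture grown overnight at 37 °C in Müller-Hinton broth + 1% glucose, pH 7.2, then tested at 5×10^5 cfu/mL final. Compound at 100 µM from DMSO stock, DMSO ≤1%. Incubated 18 h at 37 °C under moist conditions. OD600 read; value reported as % growth inhibition.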

| Compound | inhibition of growth at 100 µM |
| --- | --- |
| CC1(C(=O)NC2CCCCC2)CSCC(=O)N1/N=C/c1ccc([N+](=O)[O-])o1 (stereo not drawn) | 84% |
| CC1(C(=O)NC2CCCCC2)CN(S(=O)(=O)c2ccccc2[N+](=O)[O-])CC(=O)N1/N=C/c1ccc([N+](=O)[O-])o1 (stereo not drawn) | 88% |

Tested on: Pseudomonas aeruginosa
Assay: Growth inhibition of Pseudomonas aeruginosa PA7 DSM 24068 at 100 uM after 18 hrs relative to control
Type: functional
Conditions: PA7 DSM 24068, 18 h, read-out: GI
Summary of the method: as §5

| Compound | inhibition of growth at 100 µM |
| --- | --- |
| CC1(C(=O)NC2CCCCC2)CSCC(=O)N1/N=C/c1ccc([N+](=O)[O-])o1 (stereo not drawn) | 91% |
| CC1(C(=O)NC2CCCCC2)CN(S(=O)(=O)c2ccccc2[N+](=O)[O-])CC(=O)N1/N=C/c1ccc([N+](=O)[O-])o1 (stereo not drawn) | 85% |

Tested on: Klebsiella pneumoniae
Assay: Antibacterial activity against Klebsiella pneumoniae DSM 11678 after 18 hrs
Type: functional
Conditions: DSM 11678, 18 h
Summary of the method: as §4

| Compound | EC50 | MIC |
| --- | --- | --- |
| CC1(C(=O)NCc2ccccc2)CSCC(=O)N1/N=C/c1ccc([N+](=O)[O-])o1 (stereo not drawn) | > 100 µM | > 100 µM |
| CC1(C(=O)NC2CCCCC2)CSCC(=O)N1/N=C/c1ccc([N+](=O)[O-])o1 (stereo not drawn) | – | > 100 µM |
| CC1(C(=O)NC2CCCCC2)CN(S(=O)(=O)c2ccccc2[N+](=O)[O-])CC(=O)N1/N=C/c1ccc([N+](=O)[O-])o1 (stereo not drawn) | – | > 100 µM |

Tested on: Staphylococcus aureus
Assay: Antibacterial activity against methicillin-resistant Staphylococcus aureus RKI 11-02670 after 18 hrs
Type: functional
Conditions: RKI 11-02670, 18 h
Summary of the method: as §4

| Compound | EC50 | MIC |
| --- | --- | --- |
| CC1(C(=O)NCc2ccccc2)CSCC(=O)N1/N=C/c1ccc([N+](=O)[O-])o1 (stereo not drawn) | 64 µM | > 100 µM |
| CC1(C(=O)NC2CCCCC2)CSCC(=O)N1/N=C/c1ccc([N+](=O)[O-])o1 (stereo not drawn) | 55 µM | 100 µM (≈ 39.4 µg/mL) |
| CC1(C(=O)NC2CCCCC2)CN(S(=O)(=O)c2ccccc2[N+](=O)[O-])CC(=O)N1/N=C/c1ccc([N+](=O)[O-])o1 (stereo not drawn) | 75 µM | 100 µM (≈ 56.3 µg/mL) |

Tested on: not listed separately
Assay: (§6) Cytotoxicity against human MCF7 cells assessed as reduction in cell viability after 5 days by WST1 assay
Type: cell-based
Conditions: human, MCF7 cells
Summary of the method: (§7)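 MCF-7 cells, 3000 per well, in RPMI + 5% FBS, 0.5% NEAA, 0.5% GlutaMAX and insulin 5 µg/mL. Exposed to serially diluted compound for 5 days. WST-1 incubation 2 h at 37 °C, absorbance read at 450 nm (reference 600 nm). Viability given as % of controls.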

| Compound | IC90 at 120 h |
| --- | --- |
| CC1(C(=O)NC2CCCCC2)CSCC(=O)N1/N=C/c1ccc([N+](=O)[O-])o1 (stereo not drawn) | > 100 µM |
| CC1(C(=O)NC2CCCCC2)CN(S(=O)(=O)c2ccccc2[N+](=O)[O-])CC(=O)N1/N=C/c1ccc([N+](=O)[O-])o1 (stereo not drawn) | > 100 µM |

Tested on: MCF7
Assay: as §6
Type: cell-based
Conditions: Homo sapiens, MCF7, 120 h
Summary of the method: as §7

| Compound | IC50 |
| --- | --- |
| CC1(C(=O)NC2CCCCC2)CSCC(=O)N1/N=C/c1ccc([N+](=O)[O-])o1 (stereo not drawn) | 8.7 µM |
| CC1(C(=O)NC2CCCCC2)CN(S(=O)(=O)c2ccccc2[N+](=O)[O-])CC(=O)N1/N=C/c1ccc([N+](=O)[O-])o1 (stereo not drawn) | 12 µM |

Tested on: Acinetobacter baumannii
Assay: Antibacterial activity against Acinetobacter baumannii DSM 30007 after 18 hrs
Type: functional
Conditions: DSM 30007, 18 h
Summary of the method: as §4

| Compound | EC50 | MIC |
| --- | --- | --- |
| CC1(C(=O)NCc2ccccc2)CSCC(=O)N1/N=C/c1ccc([N+](=O)[O-])o1 (stereo not drawn) | > 100 µM | > 100 µM |
| CC1(C(=O)NC2CCCCC2)CSCC(=O)N1/N=C/c1ccc([N+](=O)[O-])o1 (stereo not drawn) | – | > 100 µM |
| CC1(C(=O)NC2CCCCC2)CN(S(=O)(=O)c2ccccc2[N+](=O)[O-])CC(=O)N1/N=C/c1ccc([N+](=O)[O-])o1 (stereo not drawn) | – | > 100 µM |

Reference: ChEMBL document CHEMBL3992553, “New nitrofurans amenable by isocyanide multicomponent chemistry are active against multidrug-resistant and poly-resistant Mycobacterium tuberculosis” (Bioorg Med Chem, 2017)
